Our source for the Activity values is ChEMBL document CHEMBL2331168, “Anticonvulsant evaluation of aminoalkanol derivatives of 2- and 4-methylxanthone” (Bioorg Med Chem, 2013).

For series [1], the system named is Mus musculus. Briefly: Anticonvulsant activity in albino mouse assessed as protection against maximal electroshock-induced seizures at 30 mg/kg, ip after 0.5 hrs. Type of series: functional, organism-based. Also noted: dose 30 mg/kg. The essentials: (§1)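 Male albino mice (Carworth Farms No. 1) were given the compound ip as a suspension in 0.5% methylcellulose at 3–300 mg/kg. MES testing was at 0.5 and 4 h, sometimes also at 0.25 and 1 h. Current was 60 Hz, 50 mA, 0.2 s via corneal electrodes, with saline eye drops. Protection meant no hindlimb tonic extension, scored as protected/tested.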

The subject of series [2] is Mus musculus. Briefly: Anticonvulsant activity in albino mouse assessed as protection against maximal electroshock-induced seizures at 100 mg/kg, ip after 4 hrs. Also noted: dose 100 mg/kg. The class given is functional, organism-based. The essentials:
as §1
(Protection in the maximal electroshock model is a classic sign of anticonvulsant action.)

Series [3] deals with Rattus norvegicus. Briefly: Anticonvulsant activity in Sprague-Dawley rat assessed as protection against maximal electroshock-induced seizures at 30 mg/kg, po after 2 hrs. The class given is functional, organism-based. More on the design: dose 30 mg/kg. In outline:
(§2)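 Male Sprague-Dawley rats dosed orally at 30 mg/kg and tested at 0.25, 0.5, 1, 2 and 4 h. Seizures were induced by 60 Hz alternating current at 150 mA for 0.2 s through corneal electrodes, after a drop of 0.9% NaCl in each eye. Protection meant abolition of hindlimb tonic extension. Reported as protected/tested, usually 4 rats per time point.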

The test system of series [4] is Mus musculus. Nature of the series: Anticonvulsant activity in albino mouse assessed as protection against subcutaneous pentetrazole-induced seizures at 100 mg/kg, ip after 4 hrs. Type of series: functional, organism-based. Also noted: dose 100 mg/kg. The essentials:
(§3)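 Male albino mice (Carworth Farms No. 1) received compound ip in 0.5% methylcellulose, then pentetrazole 85 mg/kg sc in 0.9% NaCl at 0.5 or 4 h. Mice were watched for at least 30 min. Protection meant no threshold seizure, defined as a single clonic spasm lasting at least 5 s. Scored as protected/tested.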

Series [5] concerns Mus musculus. Nature of the series: Neurotoxicity in albino mouse assessed as minimal motor impairment at 100 mg/kg, ip after 0.5 hrs by rotorod test. Type of series: toxicity, organism-based. More on the design: dose 100 mg/kg, route intraperitoneal. The note with it: in vivo. The essentials: (§4)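 Male albino mice (Carworth Farms No. 1) were dosed ip with suspensions in 0.5% methylcellulose and put on a 1 in. knurled rod rotating at 6 rpm at set times after dosing. Neurotoxicity meant failure to stay on the rod for at least 1 min in each of three trials. Scored as impaired/tested.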
In general terms: Falling from the rotarod earlier than controls is read as motor impairment.

Series [6] deals with Mus musculus. Nature of the series: Anticonvulsant activity in albino mouse assessed as protection against maximal electroshock-induced seizures at 30 mg/kg, ip after 4 hrs. The class given is functional, organism-based. More on the design: dose 30 mg/kg. In outline: as §1
In series [7] the test system is Rattus norvegicus. Nature of the series: Neurotoxicity in Sprague-Dawley rat assessed as minimal motor impairment at 30 mg/kg, po after 2 hrs by rotorod test. The note with it: in vivo.
Series [8] has as its system Rattus norvegicus. Nature of the series: Neurotoxicity in Sprague-Dawley rat assessed as minimal motor impairment at 30 mg/kg, po after 0.5 hrs by rotorod test. Conditions: in vivo.
In series [9] the test system is Rattus norvegicus. Nature of the series: Neurotoxicity in Sprague-Dawley rat assessed as minimal motor impairment at 30 mg/kg, po after 4 hrs by rotorod test. The note with it: in vivo.
In series [10] the test system is Mus musculus. Briefly: Neurotoxicity in albino mouse assessed as minimal motor impairment at 30 mg/kg, ip after 0.5 hrs by rotorod test. Type of series: toxicity, organism-based. Also noted: dose 30 mg/kg, route intraperitoneal. Conditions: in vivo. The essentials:
as §4

Series [11] has as its system Mus musculus. Briefly: Anticonvulsant activity in albino mouse assessed as protection against maximal electroshock-induced seizures at 100 mg/kg, ip after 0.5 hrs. Type of series: functional, organism-based. Also noted: dose 100 mg/kg. In outline:
as §1

Series [12] relates to Mus musculus. Briefly: Anticonvulsant activity in albino mouse assessed as protection against subcutaneous pentetrazole-induced seizures at 100 mg/kg, ip after 0.5 hrs. Type of series: functional, organism-based. Also noted: dose 100 mg/kg. In outline: as §3
Series [13] deals with Rattus norvegicus. Briefly: Neurotoxicity in Sprague-Dawley rat assessed as minimal motor impairment at 30 mg/kg, po after 1 hr by rotorod test. The note with it: in vivo.
Series [14] relates to Mus musculus. Briefly: Anticonvulsant activity in albino mouse assessed as protection against subcutaneous pentetrazole-induced seizures at 30 mg/kg, ip after 4 hrs. More on the design: dose 30 mg/kg. The class given is functional, organism-based. The essentials:
as §3

For series [15], the system named is Rattus norvegicus. Briefly: Anticonvulsant activity in Sprague-Dawley rat assessed as protection against maximal electroshock-induced seizures at 30 mg/kg, po after 4 hrs. The class given is functional, organism-based. More on the design: dose 30 mg/kg. The essentials:
as §2

In series [16] the test system is Rattus norvegicus. Briefly: Anticonvulsant activity in Sprague-Dawley rat assessed as protection against maximal electroshock-induced seizures at 30 mg/kg, po after 0.25 hrs. Type of series: functional, organism-based. Also noted: dose 30 mg/kg. In outline: as §2
The subject of series [17] is Mus musculus. Nature of the series: Anticonvulsant activity in albino mouse assessed as protection against subcutaneous pentetrazole-induced seizures at 30 mg/kg, ip after 0.5 hrs. Type of series: functional, organism-based. More on the design: dose 30 mg/kg. In outline:
as §3

The test system of series [18] is Rattus norvegicus. Nature of the series: Anticonvulsant activity in Sprague-Dawley rat assessed as protection against maximal electroshock-induced seizures at 30 mg/kg, po after 0.5 hrs. The class given is functional, organism-based. More on the design: dose 30 mg/kg. In outline: as §2
Series [19] relates to Rattus norvegicus. Briefly: Anticonvulsant activity in Sprague-Dawley rat assessed as protection against maximal electroshock-induced seizures at 30 mg/kg, po after 1 hr. The class given is functional, organism-based. More on the design: dose 30 mg/kg. In outline:
as §2

Series [20] relates to Mus musculus. Nature of the series: Neurotoxicity in albino mouse assessed as minimal motor impairment at 300 mg/kg, ip after 4 hrs by rotorod test. The class given is toxicity, organism-based. Also noted: dose 300 mg/kg, route intraperitoneal. The note with it: in vivo. The essentials: as §4
The subject of series [21] is Mus musculus. Nature of the series: Neurotoxicity in albino mouse assessed as minimal motor impairment at 300 mg/kg, ip after 0.5 hrs by rotorod test. Type of series: toxicity, organism-based. More on the design: dose 300 mg/kg, route intraperitoneal. The note with it: in vivo. The essentials: as §4
For series [22], the system named is Rattus norvegicus. Briefly: Neurotoxicity in Sprague-Dawley rat assessed as minimal motor impairment at 30 mg/kg, po after 0.25 hrs by rotorod test. The note with it: in vivo.
The subject of series [23] is Mus musculus. Nature of the series: Neurotoxicity in albino mouse assessed as minimal motor impairment at 30 mg/kg, ip after 4 hrs by rotorod test. Type of series: toxicity, organism-based. More on the design: dose 30 mg/kg, route intraperitoneal. Conditions: in vivo. The essentials:
as §4

Series [24] has as its system Mus musculus. Nature of the series: Neurotoxicity in albino mouse assessed as minimal motor impairment at 100 mg/kg, ip after 4 hrs by rotorod test. Also noted: dose 100 mg/kg, route intraperitoneal. Type of series: toxicity, organism-based. The note with it: in vivo. In outline:
as §4

The test system of series [25] is Mus musculus. Briefly: Anticonvulsant activity in albino mouse assessed as protection against maximal electroshock-induced seizures at 300 mg/kg, ip after 0.5 hrs. Type of series: functional, organism-based. More on the design: dose 300 mg/kg. The essentials:
as §1

The test system of series [26] is Mus musculus. Nature of the series: Anticonvulsant activity in albino mouse assessed as protection against subcutaneous pentetrazole-induced seizures at 300 mg/kg, ip after 0.5 hrs. More on the design: dose 300 mg/kg. Type of series: functional, organism-based. In outline: as §3
Series [27] deals with Mus musculus. Briefly: Anticonvulsant activity in albino mouse assessed as protection against maximal electroshock-induced seizures at 300 mg/kg, ip after 4 hrs. Type of series: functional, organism-based. Also noted: dose 300 mg/kg. In outline: as §1
For series [28], the system named is Mus musculus. Nature of the series: Anticonvulsant activity in albino mouse assessed as protection against subcutaneous pentetrazole-induced seizures at 300 mg/kg, ip after 4 hrs. The class given is functional, organism-based. Also noted: dose 300 mg/kg. The essentials: as §3
Series [29] deals with Mus musculus. Nature of the series: Anticonvulsant activity in albino mouse assessed as protection against maximal electroshock-induced seizures at 100 mg/kg, ip after 1 hr. The class given is functional, organism-based. More on the design: dose 100 mg/kg. The essentials:
as §1

Series [30] deals with Mus musculus. Briefly: Neurotoxicity in albino mouse assessed as minimal motor impairment at 100 mg/kg, ip after 0.25 hrs by rotorod test. The class given is toxicity, organism-based. More on the design: dose 100 mg/kg, route intraperitoneal. The note with it: in vivo. The essentials: as §4

SMILES strings stand for the structures. Calls of active or inactive are those of the source.

Take `CCC(CO)NCc1cccc2c(=O)c3ccc(OC)cc3oc12` (racemic): the outcome in series [1], in [2], in [3], in series [4], in [6] and in series [12] was inactive. Moreover, the result in [14], in series [15], in series [16], in series [17], in series [18] and in series [19] was inactive. Besides, the Activity entry is on record as “Toxic” in series [5]; “Non-toxic” in series [7]; “Non-toxic” in series [8]; “Non-toxic” in series [9]; “Non-toxic” in [10]; “Non-toxic” in [13]. The Activity result is recorded as “Toxic” in [20]; “Toxic” in series [21]; “Non-toxic” in series [22]; “Non-toxic” in [23]; “Non-toxic” in series [24]. Also, the outcome in series [11] and in [25] was Active.

Turning to `COc1ccc2c(=O)c3cccc(CN[C@H](C)CO)c3oc2c1`, the result in series [1], in series [2], in series [4], in series [6], in [26] and in [11] was inactive. Besides, the outcome in series [12], in series [14], in [15], in series [16], in series [17] and in [19] was inactive. Also, the Activity entry in [7] is given as “Non-toxic”; in series [10] it was “Non-toxic”; in series [20], “Toxic”; in [21], “Toxic”; in series [22], “Non-toxic”; in series [23] it was “Non-toxic”. Moreover, in series [24], the Activity result was “Non-toxic”. Moreover, the result in series [27] and in series [25] was Active.

For `COc1ccc2c(=O)c3cccc(CN[C@@H](C)CO)c3oc2c1`, the result in series [1], in series [2], in [3], in [4], in series [6] and in series [26] was inactive. Also, the result in [12], in series [14], in series [15], in [16], in [17] and in series [18] was inactive. In addition, the result in series [28] and in series [25] was inactive. Besides, the Activity result in series [7], in series [8], in series [9], in series [10], in [13] and in series [20] was “Non-toxic” each time. The Activity entry in series [22], in [23] and in series [24] was “Non-toxic” in each case. For the same compound, the outcome in series [27] was Active.

With `COc1ccc2c(=O)c3cccc(CNC(C)CO)c3oc2c1.Cl` (racemic), the result in [1], in series [2], in series [3], in series [6], in series [12] and in series [14] was inactive. Further, the result in [16], in [17] and in [19] was inactive. Further, the Activity result in series [7] was “Non-toxic”; in series [8], “Non-toxic”; in series [9], “Non-toxic”; in series [10] it was “Non-toxic”; in series [13], “Non-toxic”; in series [21], “Toxic”. Besides, the Activity entry in series [22] is given as “Non-toxic”; in [23] it was “Non-toxic”; in series [24], “Toxic”.

As for `CN(Cc1ccc2oc3ccc(Cl)cc3c(=O)c2c1)C(C)(C)CO`, the result in series [1], in series [3], in [4], in [6], in [26] and in [12] was inactive. The outcome in series [14], in series [15], in [16], in [17], in series [18] and in [19] was inactive. The outcome in series [28] was inactive. Moreover, the Activity result in [7], in series [8], in series [9], in [13], in series [20] and in series [22] was “Non-toxic” each time. Besides, the Activity result in [23] and in series [24] was “Non-toxic” throughout. Further, the result in series [27] and in [25] was Active.

With `CC(C)(CO)NCc1ccc2oc3ccc(Cl)cc3c(=O)c2c1`, the result in series [1], in series [2], in [4], in series [6], in series [26] and in [11] was inactive. In addition, the outcome in series [12], in [29], in [14], in series [17] and in [28] was inactive. Besides, the Activity entry in series [10], in series [20], in series [30] and in series [24] was “Non-toxic” each time. In addition, the outcome in series [27] and in series [25] was Active.
